Active and inactive are the calls of the source. The calls are words filed in the database; no cut-off is given here.
How the values were obtained:
Beta-lactamase = Beta-lactamase (Enterobacter cloacae, UniProt P05364); assay: Inhibition of Enterobacter cloacae P99 beta-lactamase AmpC P99 using nitrocefin as substrate after 30 mins by spectrophotometric analysis
How it was run: (§1)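 Substrate level differed between class A and class C enzymes. Fraction inhibited was taken as the rate with inhibitor over the rate without. IC50 was read from log[inhibitor] dose–response curves.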

[1] = Inhibition of beta-lactamase CTX-M9a using nitrocefin as substrate after 30 mins by spectrophotometric analysis; how it was run: as §1
[2] = Inhibition of beta-lactamase TEM1 using nitrocefin as substrate after 30 mins by spectrophotometric analysis; how it was run: as §1
[3] = Inhibition of beta-lactamase CMY-2 using nitrocefin as substrate after 30 mins by spectrophotometric analysis; how it was run: as §1
[4] = Inhibition of beta-lactamase CMY-2 expressed in Escherichia coli SYN2549 assessed as potentiation of ceftazidime-mediated antibacterial activity at 8 ug/ml
[5] = biological target: Beta-lactamase (Enterobacter cloacae) (UniProt P05364); assay: Inhibition of Enterobacter cloacae P99 beta-lactamase AmpC P99 assessed as potentiation of ceftazidime-mediated antibacterial activity at 8 ug/ml
Chain of Beta-lactamase (Enterobacter cloacae) (P05364 21-381 limits assumed): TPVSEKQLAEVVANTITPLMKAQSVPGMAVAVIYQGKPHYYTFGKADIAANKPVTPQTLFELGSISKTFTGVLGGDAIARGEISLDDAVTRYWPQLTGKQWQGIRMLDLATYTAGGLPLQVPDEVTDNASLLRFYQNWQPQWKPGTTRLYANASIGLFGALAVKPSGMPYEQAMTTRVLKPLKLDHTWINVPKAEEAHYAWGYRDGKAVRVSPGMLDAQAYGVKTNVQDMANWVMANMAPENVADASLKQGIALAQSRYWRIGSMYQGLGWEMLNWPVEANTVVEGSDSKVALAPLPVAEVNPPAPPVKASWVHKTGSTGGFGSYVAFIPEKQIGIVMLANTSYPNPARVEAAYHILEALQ

Chain of Beta-lactamase (P05364 whole entry): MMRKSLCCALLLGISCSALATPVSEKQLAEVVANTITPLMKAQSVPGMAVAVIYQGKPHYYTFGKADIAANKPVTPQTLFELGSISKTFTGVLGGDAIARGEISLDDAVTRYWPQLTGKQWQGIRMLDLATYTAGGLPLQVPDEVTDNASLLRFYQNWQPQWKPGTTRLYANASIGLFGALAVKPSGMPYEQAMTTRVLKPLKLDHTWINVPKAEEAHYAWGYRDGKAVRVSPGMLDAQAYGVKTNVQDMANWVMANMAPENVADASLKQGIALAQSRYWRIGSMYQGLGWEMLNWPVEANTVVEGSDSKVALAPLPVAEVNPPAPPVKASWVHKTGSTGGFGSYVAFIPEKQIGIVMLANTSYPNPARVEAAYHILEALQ

Compound	Ki (Beta-lactamase) [µM]	Ki [1] [µM]	Ki [2] [µM]	Ki [3] [µM]	Activity [4]	Activity [5]
OCc1cccc(Oc2ccc3c(c2)B(O)OC3)c1	8.4	1.92	1.36	8.43	–	–
O=C(Nc1ccc2c(c1)B(O)OC2)c1ccccc1	46.6	> 32	> 37	> 138	–	–
OB1OCc2ccc(Oc3cccc(OCc4ccccc4)c3)cc21	2.27	8.75	1.08	74.5	–	–
COc1ccc(Oc2ccc3c(c2)B(O)OC3)cc1	6	14.1	4.34	> 46	–	–
OB1OCc2ccc(Oc3cccc(O)c3)cc21	–	0.816	–	3.12	–	–
NCc1cccc(Oc2ccc3c(c2)B(O)OC3)c1	3.33	–	–	–	–	–
OB1OCc2ccc(Oc3ccccc3)cc21	0.71	1.89	1.02	1.51	–	–
O=C(O)c1cnc(Oc2ccc3c(c2)B(O)OC3)cn1	0.02	> 32	20.4	–	Active	Active
O=C(O)c1cccc(Oc2ccc3c(c2)B(O)OC3)c1	1.44	–	–	–	–	–
CN(C)Cc1cccc(Oc2ccc3c(c2)B(O)OC3)c1	7.72	–	–	–	–	–
O=C(c1ccccc1)c1ccc2c(c1)B(O)OC2	28.5	> 32	10.6	46.9	–	–
O=S(=O)(c1ccccc1)c1ccc2c(c1)B(O)OC2	63.2	> 32	11.2	108	–	–
OB1OCc2ccc(Nc3ccccc3)cc21	4.73	> 32	> 37	13.8	–	–
[O-][S+](c1ccccc1)c1ccc2c(c1)B(O)OC2 (stereo unspecified)	58	> 32	4.87	59.3	–	–
NCc1ccc(Oc2ccc3c(c2)B(O)OC3)cc1	13.3	–	–	–	–	–

More lines, now with the values ahead:

Ki (Beta-lactamase) [µM]	Ki [1] [µM]	Ki [2] [µM]	Ki [3] [µM]	Activity [4]	Activity [5]	Compound
5.55	> 32	3.11	–	–	–	CCOC(=O)c1ccc(Oc2ccc3c(c2)B(O)OC3)cc1
2.75	0.69	1.01	6.09	–	–	Nc1cccc(Oc2ccc3c(c2)B(O)OC3)c1
0.02	–	–	–	–	–	O=C(O)c1ccc(Oc2ccc3c(c2)B(O)OC3)cc1
16	> 32	> 37	13.8	–	–	O=C(ONc1ccccc1)c1ccc2c(c1)B(O)OC2
19.8	> 32	> 37	25.6	–	–	OB1OCc2ccc(Cc3ccccc3)cc21
0.08	> 32	14.7	0.07	–	–	O=C(O)c1cnc(Oc2ccc3c(c2)B(O)OC3)nc1
1.35	1.1	1.4	2.65	–	–	COc1cccc(Oc2ccc3c(c2)B(O)OC3)c1
40.6	–	–	–	–	–	CN(C)Cc1ccc(Oc2ccc3c(c2)B(O)OC3)cc1
8.73	–	–	–	–	–	Nc1ccc(Oc2ccc3c(c2)B(O)OC3)cc1
9.09	> 32	1.76	12.7	–	–	OB1OCc2ccc(Sc3ccccc3)cc21
7.28	> 32	> 37	8.42	–	–	OB1OCc2ccc(C(O)c3ccccc3)cc21 (stereo unspecified)
